Lmaj promast – reduces viability of Leishmania major promastigotes. inhibition, % at 10 µM. 9% of 200,000 active. resazurin fluorescence viability. AID 1063; in the data active = inhibition above about 50%;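 note: promastigotes grown with compound for 44 hours at 28 °C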
PTEN del growth – suppresses growth of cells with PTEN deletion. HCT116 PTEN-null viability, CellTiter-Glo, 60 h; active compounds read low. viability, % at 10 µM. 1.2% of 140,000 active;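 active = viability at or below a set limit, 4 SD under the median of all tested compounds, cut at about 3.7% in these data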;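 note: PTEN knockout HCT116 line with beta catenin targeted HCT116 as companion control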
Dynein cargo inh – blocks dynein driven cargo transport along microtubules; 3617.4 mouse cells, GR-EGFP nuclear translocation imaging; test concentration mostly 20 µM; stimulated with dexamethasone, 1 µM; active compounds read low; z-score, hits read low; 0.47% of 220,000 active; AID 1381;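 active = plate z-score of nuclear minus cytoplasmic receptor signal below a set negative limit, without overly bright fluorescence or cell loss, cut at about -3.5 in these data, passing the limit was not always enough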;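 note: z-score of nuclear minus cytoplasmic ring GR-EGFP intensity difference per well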
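Also added: dexamethasone, 1.0 µM final. Medium: tet-free, stripped-serum medium. Detection: fixed, Hoechst-stained cells imaged at 10x for EGFP. Read-out: nuclear-to-cytoplasmic GR-EGFP distribution per well. Times: induction 48 h, compound 1 h, agonist 30 min.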
HCT116 bCat-KO – beta-catenin-lacking colon tumor cell growth suppression | HCT116 beta-catenin knockout viability, CellTiter-Glo, 60 h; active compounds read low | viability, % at 10 µM | 1.5% of 140,000 active;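 active = viability at or under a set limit, the compound median less 4 SD, cut at about 6% in these data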
Autophagy HCS – alters autophagy in cells; MEF GFP-LC3 puncta imaging; test concentration mostly 10 µM; calls only at 10 µM (by protocol); 0.98% of 190,000 active;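 active = percentage of spot-positive cells more than 3 SD above its plate mean, without a fluorescence outlier flag or 80% toxicity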
Each line names hits and unclear results; the compound was inactive in the other large screens. Shown are actives, neighbours in structure and some others; about 9.2% of the full set was active somewhere.

CC1c2ccccc2SC(CCCN(C)C)c2ccccc21 (stereo not given)	Lmaj promast 100
CCN(CC)CC(=O)N1c2ccccc2Sc2ccc(Cl)cc21	none
CCN(CC)CCCNC(=O)c1ccc(N2CCCCC2)c(NS(=O)(=O)c2ccc(C)cc2)c1	Lmaj promast 98.9 (no result: PTEN del growth, HCT116 bCat-KO)
COc1ccc(/C=C2\CCc3ccccc3C2=O)cc1Cn1cccn1	Lmaj promast 86, PTEN del growth 2.2, HCT116 bCat-KO 2.9
Cc1cc(SCC(=O)Nc2c(C)n(C)n(-c3ccccc3)c2=O)n2c(nc3ccccc32)c1C#N	Lmaj promast 87 (no result: PTEN del growth, HCT116 bCat-KO)
O=C(Oc1cccc(NC2=NS(=O)(=O)c3ccccc32)c1)c1cccnc1	none (no result: PTEN del growth, HCT116 bCat-KO)
COc1ccc(-n2c(-c3ccccc3)nnc2-c2ccc(Cl)cc2)cc1	none
CC1CC(C)CN(C(=O)C(C)N(C)CC(=O)Nc2ccc(Cl)cc2)C1 (stereo not given)	none (no result: PTEN del growth, HCT116 bCat-KO)
O=c1c2sc3ccccc3c2[nH]c(=S)n1CCN1CCOCC1	none (no result: PTEN del growth, HCT116 bCat-KO)
Cc1cc(OCC(=O)Nc2ccc(S(=O)(=O)NC3=NCCCCC3)cc2)c(C(C)C)cc1Cl	Lmaj promast 70.6
Cc1ccc(-c2nn(-c3ccccc3)cc2NC(=O)CCl)cc1	Lmaj promast 93.3 (no result: PTEN del growth, HCT116 bCat-KO)
COc1cccc(C2C3=C(N=c4s/c(=C\c5ccc(O)cc5)c(=O)n42)c2ccccc2CC3)c1OC (stereo not given)	none
CC(=O)Nc1ccc(S(=O)(=O)N2CCSC2c2ccccc2Cl)cc1 (stereo not given)	Lmaj promast 64
O=C(CCCN1C(=O)/C(=C\c2cccc(Br)c2)SC1=S)Nc1cccnc1	Lmaj promast 58 (no result: PTEN del growth, HCT116 bCat-KO)
Cc1ccc(OCCCNC2CCCC2)cc1	none
CCCn1c(N)c(N(CCOC)C(=O)/C=C/c2cccc(Cl)c2)c(=O)[nH]c1=O	none (no result: PTEN del growth, HCT116 bCat-KO)
O=[N+]([O-])c1ccc(Sc2ccccn2)nc1	none (no result: Lmaj promast, PTEN del growth, HCT116 bCat-KO, Autophagy HCS)
CCOC(=O)Cc1csc(NC(=O)NC2(C(F)(F)F)Oc3cc(Cl)c(Cl)cc3O2)n1	none
O=C(Nn1cnnc1)c1ccccc1CCc1ccccc1	none
COc1cccc(C(=O)/C=C2\Sc3ccccc3N2C)c1	none (no result: PTEN del growth, HCT116 bCat-KO)
COc1ccc(OC/C(O)=C(\C#N)c2nc3ccccc3[nH]2)cc1	none
Cn1cccc1C1C(C#N)=C(N)OC2=C1C(=O)CC(C)(C)C2 (stereo not given)	none (no result: PTEN del growth, HCT116 bCat-KO)
Cc1ccc(NC(=O)C2C(c3ccccc3)C=CC(c3ccccc3)C2C(=O)O)cc1 (stereo not given)	none
c1ccc2c(c1)[nH]c1c(N3CCN(C4CCCCC4)CC3)ncnc12	Lmaj promast 78
COc1cc(OC)cc(C(=O)NCCC(=O)NCCc2ccc(OC)c(OC)c2)c1	Lmaj promast 57
OCCC1CN(Cc2ccccc2OC2CCCC2)CCN1Cc1ccsc1 (stereo not given)	Lmaj promast 61 (no result: PTEN del growth, HCT116 bCat-KO)
O=C1C2C3C=CC(C3)C2C(=O)N1CCCCCCN1C(=O)C2C3C=CC(C3)C2C1=O (stereo not given)	none (no result: PTEN del growth, HCT116 bCat-KO)
Cc1ccnc(NS(=O)(=O)c2ccc(NS(C)(=O)=O)cc2)n1	none (no result: Lmaj promast, PTEN del growth, HCT116 bCat-KO, Autophagy HCS)
CN1CCN(CCC(=O)N2c3ccccc3Sc3ccc(C(F)(F)F)cc32)CC1	Lmaj promast 55
Cc1cc(Cl)ccc1NC(=S)NCCN1CCOCC1	Lmaj promast 60
COc1cc(C2NC(=S)NC3=C2CCc2ccccc23)cc(OC)c1OC (stereo not given)	none
Cc1ccc(/C(O)=C/c2nc3cc(C)ccc3oc2=O)cc1	none (no result: Lmaj promast, PTEN del growth, HCT116 bCat-KO, Autophagy HCS)
CC(C)NC(=O)NC(=O)COc1ccc(Br)cc1Br	Lmaj promast 67
CCCCOc1ccc(Br)cc1/C(C)=N/NC1=NCCN1	Lmaj promast 101, PTEN del growth 2.9, HCT116 bCat-KO 2.4, Autophagy HCS active
Clc1ccc(CN2CCC(c3nc4ccc(Cl)cc4[nH]3)CC2)cc1	Lmaj promast 99
C(=N\n1cnnc1)/c1ccc(OCc2ccccc2)cc1	none
O=C(N/N=C/c1ccc2cccc(OCc3ccccc3)c2n1)c1ccc(Cl)cc1	Lmaj promast 68
C#CCNC(=O)C1=C[C@H](c2ccc(Br)cc2)C[C@H](OCCCCO)O1	none (no result: PTEN del growth, HCT116 bCat-KO)
CCN1C(=O)/C(=C\c2nc3ccccc3c(=O)n2CC)c2ccccc21	Lmaj promast 96, Autophagy HCS active (no result: PTEN del growth, HCT116 bCat-KO)
COc1ccc2nc(NNC(=O)C3COc4ccccc4O3)sc2c1 (stereo not given)	none
Cc1cccc(NCCC#N)c1	none
Cc1cc(SCC(=O)N/N=C/c2ccc(O)cc2O)c(C)cc1Br	Lmaj promast 100
COc1ccc(S(=O)(=O)NCCCN2CCOCC2)c2ccccc12	Lmaj promast 91.8
Cn1c2ccccc2c2cnn(CC(=O)Nc3ccc(F)cc3F)c(=O)c21	none (no result: Lmaj promast, PTEN del growth, HCT116 bCat-KO, Autophagy HCS)
CC(C)(C)NC(=O)/C(=C\C=C\c1ccccc1)NC(=O)c1ccc([N+](=O)[O-])cc1	none
COc1ccc(Oc2cnn(-c3ccccc3)c(=O)c2Br)cc1	none (no result: PTEN del growth, HCT116 bCat-KO)
CCCCSc1nc(O)cc(=O)n1CC	none (no result: PTEN del growth, HCT116 bCat-KO)
O=C(CCNS(=O)(=O)c1ccc(Br)s1)NC1CCCC1	none
Cc1cccc(N=C2NC(=O)c3cc([N+](=O)[O-])ccc32)c1	none (no result: PTEN del growth, HCT116 bCat-KO)
Cc1cc([N+](=O)[O-])cc(C)c1OCC(=O)N/N=C/c1ccc(OC(=O)c2ccccc2)cc1	none
CCCc1cnc(NCCNCC(O)COc2ccc(Cl)c(Cl)c2)nc1 (stereo not given)	none (no result: Lmaj promast, PTEN del growth, HCT116 bCat-KO, Autophagy HCS)
CCN1CCCC1CNC(=O)C(=O)Nc1cccc(OC)c1 (stereo not given)	Lmaj promast 53
CCN(CC)C(=O)CC(c1ccc(F)cc1)c1ccc(OC)cc1 (stereo not given)	none
COc1cccc(/C=N/N2CCN(c3ccncc3S(=O)(=O)N3CCCCC3)CC2)c1	Lmaj promast 99
CC(O)CNCc1ccc(-c2ccccc2)cc1 (stereo not given)	Lmaj promast 89
CC1C/C(=N\NC(=O)c2cccnc2)CC(C)(C)C1 (stereo not given)	none (no result: PTEN del growth, HCT116 bCat-KO)
CCN(CC)c1ccc2c(Cl)c(Br)c(=O)oc2c1	Lmaj promast 69, Autophagy HCS active
COc1ccc(/C=C/C(=O)c2ccc(O)cc2)cc1COc1ccc(F)cc1	Lmaj promast 97.2
CCOC(=O)CNC(=O)CSc1nc2cccnc2n1C	Autophagy HCS active
CCNc1ccc(S(=O)(=O)N(C)C)cc1NCC(=O)Nc1ccc(Br)cc1F	Lmaj promast 72
Cc1ccc(C(=O)Nc2ccc(C)c(S(=O)(=O)Nc3ccccc3Cl)c2)s1	Lmaj promast 84.2
C=CCN1CC(c2nc3ccccc3n2Cc2cccc3ccccc23)CC1=O (stereo not given)	Lmaj promast 86.7
Fc1ccc(-n2c(Cn3nnc4ccccc43)n[nH]c2=S)cc1	none (no result: PTEN del growth, HCT116 bCat-KO)
CCNC(=S)NNC(=O)c1ccc(OC)cc1	none (no result: PTEN del growth, HCT116 bCat-KO)
COc1ccccc1/C=C/C=N/NC(=O)c1cccs1	none (no result: Lmaj promast, PTEN del growth, HCT116 bCat-KO, Autophagy HCS)
OC1(c2cccc(C(F)(F)F)c2)CCNCC1	Lmaj promast 60
CC(=O)c1cc(-c2nc3ccccc3n2C)n(C)c1	none

Source: PubChem
